Tests used:
[1] = In vitro calcium mineral binding: hydroxyapatite
How it was run: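 Hydroxyapatite (1 mg) was suspended in saline (1 mL). For blocking, the suspension was preincubated overnight with unlabelled agent: pamidronate (27.9 mg, 100 µmol), alendronate or sodium fluoride, matched to each tracer. Radiotracer (~700 kBq) was added and shaken for 1 h at room temperature. After centrifuging at 9677 g for 5 min, supernatant and pellet activities were counted.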

[2] = Dynamic PET-CT imaging, ROI pharmacokinetics in healthy mice; assay type: in vivo, BALB/c mice
[3] = In vitro calcium mineral binding: mean across non-HAp calcium minerals; conditions: saline, room temperature, 1 h
How it was run: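 Each calcium salt (carbonate, dibasic phosphate, pyrophosphate, β-tricalcium phosphate, oxalate; 1 mg) was suspended in saline (1 mL). Radiotracer (~700 kBq) was added and shaken for 1 h at room temperature. After centrifuging at 9677 g for 5 min, supernatant and pellet activities were counted separately.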

[4] = Ex vivo biodistribution by gamma counting; assay type: in vivo, BALB/c mice; conditions: 120 min postinjection
How it was run: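 Female BALB/c mice (6-8 weeks, 17-20 g; 5 per tracer) were anaesthetised with isoflurane (2-3% in oxygen) and the radiotracer (100 ± 15 µL, 2.2-16.2 MBq) was injected via a tail-vein cannula. After a 1 h PET scan the mice recovered and were culled at 2 h postinjection. Organs were harvested, weighed and gamma-counted against standards prepared from the injected material, giving %ID/g.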

[5] = cited from earlier work
[6] = Shelf life at room temperature; assay type: physicochemical; conditions: solid; measured by NMR, MS, and elemental analysis

| Compound | mean binding to HAp ([1]; saline, room temperature, 1 h, non-blocked) [%] | mean blocked binding to HAp ([1]; salt preincubated with excess unlabeled BP or fluoride) [%] | area under the curve from 3-59 min (AUC3-59) ([2]; heart ROI as proxy for blood) [%ID min mL^-1] | knee uptake (ROI image analysis) ([2]; mice, i.v., at 60 min postinjection) [%ID mL^-1] | mean binding across non-HAp minerals [3] [%] | femur uptake [4] [%ID/g] | pKa (amine) [5] | shelf life at room temperature [6] |
| --- | --- | --- | --- | --- | --- | --- | --- | --- |
| [18F-].[Na+] [[^18F]NaF] | 88.4 ± 4.6 | 2.2 ± 0.2 | 122.3 ± 5.1 | 54.5 ± 5.1 | 8.4 ± 4.6 | 47.1 ± 8.3 |  |  |
| NCCC(O)(P(=O)(O)O)P(=O)(O)O [Pamidronate, pamidronate disodium dihydrate] |  |  |  |  |  |  | 10.40-13.06 | at least 4485 days |

— publication PMC7611355 (Bioconjugate chemistry, 2020)
